Data taken from ChEMBL document CHEMBL4732257, “The optimization and characterization of functionalized sulfonamides derived from sulfaphenazole against Mycobacterium tuberculosis with reduced CYP 2C9 inhibition” (Bioorg Med Chem Lett, 2021).
pIC50: −log10 of the molar value. In brackets after ≈: the same amount, converted by molar mass.

Assays:
[1] = tested on: Mycobacterium tuberculosis; assay: Antimycobacterial activity against Mycobacterium tuberculosis H37Rv assessed as bacterial growth inhibition; assay type: functional
CYP2C9 = CYP2C9 (Homo sapiens, UniProt P11712); assay: Inhibition of CYP2C9 (unknown origin) at 0.5 uM relative to control; assay type: ADME
Chain of CYP2C9 (P11712 whole entry): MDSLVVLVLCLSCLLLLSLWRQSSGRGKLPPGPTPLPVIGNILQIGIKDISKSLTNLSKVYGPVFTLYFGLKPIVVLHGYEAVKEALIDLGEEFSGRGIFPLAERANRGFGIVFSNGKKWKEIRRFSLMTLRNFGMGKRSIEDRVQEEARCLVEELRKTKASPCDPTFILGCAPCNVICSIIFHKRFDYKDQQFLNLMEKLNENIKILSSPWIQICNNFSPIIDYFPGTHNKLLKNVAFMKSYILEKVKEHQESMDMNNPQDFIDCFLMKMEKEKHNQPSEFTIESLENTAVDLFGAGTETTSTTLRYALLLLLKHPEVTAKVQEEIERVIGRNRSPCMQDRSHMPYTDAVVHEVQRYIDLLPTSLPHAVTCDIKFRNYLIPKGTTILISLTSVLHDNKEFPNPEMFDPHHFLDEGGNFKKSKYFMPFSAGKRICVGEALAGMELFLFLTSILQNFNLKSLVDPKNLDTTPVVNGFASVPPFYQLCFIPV

Vero = assay: Cytotoxicity against African green monkey Vero cells assessed as reduction in cell viability; assay type: cell-based; conditions: Chlorocebus sabaeus
How it was run: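 Vero cells exposed to the compounds; IC50 taken as the concentration inhibiting 50% of cell growth relative to an untreated control.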

Cytochrome P450 2C9 = Cytochrome P450 2C9 (Homo sapiens, UniProt P11712); assay: Inhibition of CYP2C9 (unknown origin); assay type: ADME
Chain of Cytochrome P450 2C9 (P11712 whole entry): as above

COc1ccc(-c2ccc(-n3nccc3NS(=O)(=O)c3ccc(N)cc3)cc2)cc1
MIC90 [1]: > 32 µg/mL

O=C(c1ccc(S(=O)(=O)Nc2ccnn2-c2ccccc2)cc1)N1CCSCC1
MIC90 [1]: > 32 µg/mL

Nc1cccc(S(=O)(=O)Nc2ccnn2-c2ccccc2)c1
MIC90 [1]: > 32 µg/mL

Cc1cc(NS(=O)(=O)c2ccc(N)cc2)n(-c2ccccc2)n1 [SULFAZAMET]
MIC90 [1]: 15.4 µg/mL (≈ 46.8 µM)
inhibition at 0.5 µM (CYP2C9): 45%

Nc1ccc(S(=O)(=O)Nc2nc3ccc(-c4ccccc4)cc3s2)cc1
MIC90 [1]: > 32 µg/mL

Nc1ccc(S(=O)(=O)Nc2ccnn2-c2ccc([N+](=O)[O-])cc2)cc1
MIC90 [1]: 10.3 µg/mL (≈ 28.7 µM)

Nc1ccc(-c2ccc(S(=O)(=O)Nc3ccnn3-c3ccccc3)cc2)cc1
MIC90 [1]: > 32 µg/mL

Nc1ccc(S(=O)(=O)Nc2nc3ccccc3s2)cc1
MIC90 [1]: 14.3 µg/mL (≈ 46.7 µM)
inhibition at 0.5 µM (CYP2C9): 4.8%

COc1cc(N)ccc1S(=O)(=O)Nc1ccnn1-c1ccccc1
MIC90 [1]: > 32 µg/mL

Nc1ccc(S(=O)(=O)Nc2ccnn2-c2ccc(Br)cc2)cc1
MIC90 [1]: 14.5 µg/mL (≈ 37 µM)

COc1ccc(-n2nccc2NS(=O)(=O)c2ccc(N)cc2)cc1
IC50 (Vero): > 64 µg/mL
pIC50 (Cytochrome P450 2C9): 4.94
MIC90 [1]: 5.69 µg/mL (≈ 16.5 µM)
inhibition at 0.5 µM (CYP2C9): 9.1%

CC(=O)Nc1ccc(S(=O)(=O)Nc2ccnn2-c2ccccc2)cc1
MIC90 [1]: > 32 µg/mL

Nc1ccc(S(=O)(=O)Nc2ccnn2-c2ccc(C(F)(F)F)cc2)cc1
MIC90 [1]: > 32 µg/mL

CNc1ccc(S(=O)(=O)Nc2ccnn2-c2ccccc2)cc1
MIC90 [1]: > 32 µg/mL

Nc1ccc(S(=O)(=O)Nc2ccnn2-c2ccccc2)cc1 [SULFAPHENAZOLE]
IC50 (Vero): > 64 µg/mL
MIC90 [1]: 5.51 µg/mL (≈ 17.5 µM)
inhibition at 0.5 µM (CYP2C9): 48.3%

O=S(=O)(Nc1ccnn1-c1ccccc1)c1ccc(N2CCCCC2)cc1
MIC90 [1]: > 32 µg/mL

Nc1ccc(S(=O)(=O)Nc2ccnn2C2CCCCC2)cc1
MIC90 [1]: > 32 µg/mL

Cc1ccc(C)c(-n2nccc2NS(=O)(=O)c2ccc(N)cc2)c1
MIC90 [1]: > 32 µg/mL

O=C(c1ccc(S(=O)(=O)Nc2ccnn2-c2ccccc2)cc1)N1CCNCC1
MIC90 [1]: > 32 µg/mL

Nc1ccc(S(=O)(=O)Nc2ccnn2-c2ccc(F)cc2)cc1
IC50 (Vero): > 64 µg/mL
MIC90 [1]: 6.88 µg/mL (≈ 20.7 µM)
inhibition at 0.5 µM (CYP2C9): 45.7%

Nc1ccc(S(=O)(=O)Nc2ccnn2Cc2ccccc2)cc1
MIC90 [1]: > 32 µg/mL

Nc1ccc(S(=O)(=O)Nc2cc(-c3ccccc3)nn2-c2ccccc2)cc1
MIC90 [1]: > 32 µg/mL

Nc1ccc(S(=O)(=O)Nc2ccc3cnn(-c4ccccc4)c3c2)cc1
MIC90 [1]: > 32 µg/mL

O=C(c1ccc(S(=O)(=O)Nc2ccnn2-c2ccccc2)cc1)N1CCCCC1
MIC90 [1]: 30.1 µg/mL (≈ 73.4 µM)
inhibition at 0.5 µM (CYP2C9): 0.2%

Cc1ccc(-c2ccc(-n3nccc3NS(=O)(=O)c3ccc(N)cc3)cc2)cc1
MIC90 [1]: 31 µg/mL (≈ 76.7 µM)
inhibition at 0.5 µM (CYP2C9): 2.2%

Nc1ccc(S(=O)(=O)Nc2ccnn2-c2ccc(-c3ccccc3)cc2)cc1
MIC90 [1]: > 32 µg/mL

CCc1cc(NS(=O)(=O)c2ccc(N)cc2)n(-c2ccccc2)n1
MIC90 [1]: > 32 µg/mL

Cc1ccc(-n2nccc2NS(=O)(=O)c2ccc(N)cc2)cc1
IC50 (Vero): > 64 µg/mL
MIC90 [1]: 7.33 µg/mL (≈ 22.3 µM)
inhibition at 0.5 µM (CYP2C9): 52.3%

Nc1ccc(S(=O)(=O)Nc2sccc2-c2ccccc2)cc1
MIC90 [1]: > 32 µg/mL

COc1ccc(-c2ccc3nc(NS(=O)(=O)c4ccc(N)cc4)sc3c2)cc1
MIC90 [1]: > 32 µg/mL

Nc1ccc(S(=O)(=O)Nc2nc3ccccc3o2)cc1
MIC90 [1]: > 32 µg/mL

CC(C)(C)c1cc(NS(=O)(=O)c2ccc(N)cc2)n(-c2ccccc2)n1
MIC90 [1]: > 32 µg/mL

Cc1cccc(-n2nccc2NS(=O)(=O)c2ccc(N)cc2)c1
MIC90 [1]: 12.2 µg/mL (≈ 37.2 µM)

Nc1ccc(S(=O)(=O)Nc2ccnn2-c2ccccc2)cc1F
MIC90 [1]: > 32 µg/mL

Nc1ccc(S(=O)(=O)Nc2ccnn2C2CCCC2)cc1
MIC90 [1]: > 32 µg/mL

CN(c1ccnn1-c1ccccc1)S(=O)(=O)c1ccc(N)cc1
MIC90 [1]: > 32 µg/mL

NNC(=O)c1ccncc1 [ISONIAZID]
MIC90 [1]: 0.02 µg/mL (≈ 0.146 µM)

Nc1ccc(S(=O)(=O)Nc2ccnn2-c2cccc(F)c2)cc1
MIC90 [1]: 7.93 µg/mL (≈ 23.9 µM)

Nc1ccc(S(=O)(=O)Nc2ccc3scnc3c2)cc1
MIC90 [1]: > 32 µg/mL
